Assay results: publication PMC5562219 (Theranostics, 2017)

Experiments:
[1] = tested on: MHC-I molecules in ischemic brain; assay: In vivo and ex vivo NIRF imaging in photothrombotic stroke mice; set-up: species or system mouse
Method in brief: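 Photothrombotic stroke in male C57BL/6 mice (6 weeks old), with brains illuminated 15 min and lesions confirmed by T2 MRI at 24 h. Cy5.5-labelled probe or scrambled control probe given i.v. via tail vein (10 nM, 200 μL PBS pH 7.4). Serial brain NIRF imaging 1–24 h (ex 675 nm, em 695 nm long pass). TBR taken as ischemic/contralateral hemisphere. Brain, heart, spleen, liver, kidney and lung then imaged ex vivo; n=6, mean±SEM.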

[2] = tested on: primary cultured cortical neurons; assay: CCK-8 assay on neuronal cultures; type: cell-based, mouse; settings: CCK-8, neuronal cultures treated with different dilutions of the probes for 24 h

## K(Cy5.5)ALYNFATM [Cy5.5-H2BP]
[1]; 24 h after injection of the probe, suggests excretion mainly via the kidney
  ex vivo NIRF signal intensity in the kidney: high signal intensity
[1]; 24 h after probe administration, compared with Cy5.5-H2CP probe, n=6 per group
  target background ratio (TBR), ischemic/contralateral hemisphere: significantly enhanced
[1]; ex vivo NIRF images, brain, heart, liver, spleen, lung, kidney, n=6
  TBR values in brain versus other organs: significantly higher in the brain than in other organs
[1]; photothrombosis model mice, tail vein injection, 10 nM, 200 μL in PBS pH 7.4
  time of peak NIRF signal intensity post-injection: approximately 8 h
[2]
  cytotoxicity to neurons: low cytotoxicity
